Laboratory results from ChEMBL document CHEMBL4038304, “Chiral Indolylarylsulfone Non-Nucleoside Reverse Transcriptase Inhibitors as New Potent and Broad Spectrum Anti-HIV-1 Agents” (J Med Chem, 2017).
Active and inactive are the calls of the source. The rule behind the calls is not given here.

Assays:
[1] = tested on: Human immunodeficiency virus 1; assay: Antiviral activity against HIV1 NL4-3 infected in human […] cells assessed as protection against virus-induced cytopathic effect measured on day 5 post infection by MTT assay; assay type: functional, cell-based; details: Human immunodeficiency virus 1, NL4-3, 120 h
How it was run: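 Values are means of two to three independent experiments, each run in triplicate. The lowest detectable concentration is reported where activity fell below the assay limit.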

[2] = tested on: Human immunodeficiency virus 1; assay: Antiviral activity against HIV1 harboring reverse transcriptase K103N mutant infected in human […] cells assessed as protection against virus-induced cytopathic effect measured on day 5 post infection by MTT assay; assay type: functional, cell-based; details: Human immunodeficiency virus 1, 120 h
[3] = tested on: Human immunodeficiency virus 1; assay: Antiviral activity against HIV1 harboring reverse transcriptase Y181C mutant infected in human […] cells assessed as protection against virus-induced cytopathic effect measured on day 5 post infection by MTT assay; assay type: functional, cell-based; details: Human immunodeficiency virus 1, 120 h
[4] = tested on: Human immunodeficiency virus 1; assay: Antiviral activity against HIV1 harboring reverse transcriptase Y188L mutant infected in human […] cells assessed as protection against virus-induced cytopathic effect measured on day 5 post infection by MTT assay; assay type: functional, cell-based; details: Human immunodeficiency virus 1, 120 h
[5] = tested on: Human immunodeficiency virus 1; assay: Antiviral activity against HIV1 harboring reverse transcriptase K103N /[…] double mutant infected in human […] cells assessed as protection against virus-induced cytopathic effect measured on day 5 post infection by MTT assay; assay type: functional, cell-based; details: Human immunodeficiency virus 1, 120 h
[6] = target: Human immunodeficiency virus type 1 reverse transcriptase (Human immunodeficiency virus 1, UniProt Q72547); assay: Inhibition of HIV1 NL4-3 reverse transcriptase His-tagged p66/p51 associated RNA dependent DNA polymerase activity expressed in Escherichia coli assessed as reduction in [3H]dTTP incorporation using poly(rA)/oligo(dT) as template/primer by scintillation counting analysis
[7] = target: Human immunodeficiency virus type 1 reverse transcriptase (Human immunodeficiency virus 1, UniProt Q72547, Y181I); assay: Inhibition of HIV1 reverse transcriptase p66 Y181I mutant associated RNA dependent DNA polymerase activity expressed in Escherichia coli assessed as reduction in [3H]dTTP incorporation using poly(rA)/oligo(dT) as template/primer by scintillation counting analysis
[8] = Inhibition of HIV1 reverse transcriptase p66 K103N/[…] double mutant associated RNA dependent DNA polymerase activity expressed in Escherichia coli assessed as reduction in [3H]dTTP incorporation using poly(rA)/oligo(dT) as template/primer by scintillation counting analysis; set-up: species or system Human immunodeficiency virus 1
[9] = target: Human immunodeficiency virus type 1 reverse transcriptase (Human immunodeficiency virus 1, UniProt Q72547, Y181C); assay: Inhibition of HIV1 reverse transcriptase p66 Y181C mutant associated RNA dependent DNA polymerase activity expressed in Escherichia coli assessed as reduction in [3H]dTTP incorporation using poly(rA)/oligo(dT) as template/primer by scintillation counting analysis
[10] = Cytotoxicity against human MT4 cells assessed as cell viability by MTT assay; assay type: cell-based
How it was run: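 Uninfected MT-4 cells scored for viability by MTT. […] Values are means of two to three independent experiments, each run in triplicate.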

[11] = Selectivity index, ratio of CC50 for human MT4 cells to EC50 for HIV1 NL4-3 infected in human MT4 cells; assay type: toxicity, cell-based; details: read-out: Ratio CC50/EC50
How it was run: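 SI computed as CC50/EC50, using the MTT-based CC50 in uninfected MT-4 cells and the MTT-based EC50 against HIV-1 NL4-3-induced cell death in MT-4 cells. Experiments were run in triplicate, two to three times.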

[12] = tested on: Human immunodeficiency virus 1; assay: Ratio of EC50 for HIV-1 harboring reverse transcriptase K103N mutant infected in human MT4 cells to EC50 for HIV1 NL4-3 infected in human MT4 cells; assay type: functional
How it was run: (§1)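 Fold change calculated as EC50 against the stated resistant mutant HIV-1 strain divided by EC50 against wild-type NL4-3. Both EC50s come from MTT read-out of virus-induced death in MT-4 cells, mean of two to three independent experiments each in triplicate.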

[13] = tested on: Human immunodeficiency virus 1; assay: Ratio of EC50 for HIV-1 harboring reverse transcriptase Y181C mutant infected in human MT4 cells to EC50 for HIV1 NL4-3 infected in human MT4 cells; assay type: functional; how it was run: as §1
[14] = tested on: Human immunodeficiency virus 1; assay: Ratio of EC50 for HIV-1 harboring reverse transcriptase Y188L mutant infected in human MT4 cells to EC50 for HIV1 NL4-3 infected in human MT4 cells; assay type: functional; how it was run: as §1
[15] = tested on: Human immunodeficiency virus 1; assay: Ratio of EC50 for HIV-1 harboring reverse transcriptase K103N/[…] double mutant infected in human MT4 cells to EC50 for HIV1 NL4-3 infected in human MT4 cells; assay type: functional; how it was run: as §1
BV-2 [16] = assay: Antineuroinflammatory activity in C57BL/6 mouse BV2 cells assessed as inhibition of LPS-induced nitric oxide production at 1 to 10 uM after 24 hrs by Griess assay; assay type: functional, cell-based
BV-2 [17] = assay: Downregulation of iNOS mRNA levels in C57BL/6 mouse BV2 cells at 1000 nM after 24 hrs by RT-PCR assay; assay type: functional, cell-based
BV-2 [18] = assay: Downregulation of CD86 mRNA levels in C57BL/6 mouse BV2 cells at 1000 nM after 24 hrs by RT-PCR assay; assay type: functional, cell-based
BV-2 [19] = assay: Effect on CD163 mRNA levels in C57BL/6 mouse BV2 cells at 1000 nM after 24 hrs by RT-PCR assay; assay type: functional, cell-based
BV-2 [20] = assay: Effect on fizz mRNA levels in C57BL/6 mouse BV2 cells at 1000 nM after 24 hrs by RT-PCR assay; assay type: functional, cell-based
BV-2 [21] = assay: Cytotoxicity against C57BL/6 mouse BV2 cells assessed as effect on cell proliferation rate at 10 to 10000 nM up to 48 hrs by MTT assay; assay type: cell-based; details: bv-2, 48 h, 10 µM
How it was run: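 BV2 microglial cells cultured with compound at 10, 102, 103 and 104 nM, then proliferation rate measured.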

[22] = tested on: hippocampal neurons (Mus musculus); assay: Neuroprotective activity against glutamate-induced excitotoxicity in C57BL/6 mouse hippocampal neurons assessed as increase in cell viability at 1000 nM preincubated for 30 mins followed by reincubation in conditioned culture media for 18 hrs in presence of glutamate by hemacytometric analysis
[23] = target: Human immunodeficiency virus type 1 reverse transcriptase (Human immunodeficiency virus 1, UniProt Q72547, K103N); assay: Inhibition of HIV1 reverse transcriptase p66 K103N mutant associated RNA dependent DNA polymerase activity expressed in Escherichia coli assessed as reduction in [3H]dTTP incorporation using poly(rA)/oligo(dT) as template/primer by scintillation counting analysis

Compound | EC50 [1] | EC50 [2] | EC50 [3] | EC50 [4] | EC50 [5] | IC50 [6] | IC50 [7] | IC50 [8] | IC50 [9] | CC50 [10] | Activity (BV-2 [16]) | Activity (BV-2 [17]) | Activity (BV-2 [19]) | Activity (BV-2 [20]) | Activity (BV-2 [21]) | Activity [22] | IC50 [23] | also measured
Cc1cc(C)cc(S(=O)(=O)c2c(C(=O)N[C@@H](C)c3ccccc3F)[nH]c3ccc(Cl)cc23)c1 | 0.7 nM | 103 nM | 680 nM | > 51600 nM | > 51600 nM | 175 nM | 17200 nM | > 10000 nM | 17200 nM |  |  |  |  |  |  |  |  | 
Cc1cc(C)cc(S(=O)(=O)c2c(C(=O)NC(C)C(=O)NCc3ccncc3)[nH]c3ccc(Cl)cc23)c1 (racemic) | 0.2 nM | 1.9 nM | 21 nM | 819 nM | 838 nM |  |  |  |  | 19500 nM | Active | Active | inactive | inactive | Non-Toxic | Active |  | selectivity ratio [11]: 102000; Ratio EC50 [12]: 52; Ratio EC50 [13]: 105; Ratio EC50 [14]: 4095; Ratio EC50 [15]: 4190; Activity (BV-2 [18]): Active
O=C1Nc2ccc(Cl)cc2[C@@](C#CC2CC2)(C(F)(F)F)O1 [EFAVIRENZ] | 15.9 nM | 130 nM | 160 nM | 760 nM | > 317 nM |  |  |  |  | > 15800 nM | Active | Active | inactive | inactive | Non-Toxic | inactive |  | 
Cc1cc(C)cc(S(=O)(=O)c2c(C(=O)N[C@H](C)C(=O)NCc3ccncc3)[nH]c3ccc(Cl)cc23)c1 | 0.7 nM | 114 nM | 181 nM | > 23100 nM | 7120 nM | 13000 nM | 61000 nM | > 200000 nM | 61000 nM |  |  |  |  |  |  |  | > 50000 nM | 
Cc1cc(C)cc(S(=O)(=O)c2c(C(=O)N[C@H](C)c3ccccc3F)[nH]c3ccc(Cl)cc23)c1 | 0.7 nM | 0.7 nM | 0.7 nM | 165 nM | 2490 nM | 87 nM | 456 nM | 222 nM | 456 nM |  |  |  |  |  |  |  | 228 nM | 
Cc1cc(C)cc(S(=O)(=O)c2c(C(=O)N[C@@H](C)C(=O)NCc3ccncc3)[nH]c3ccc(Cl)cc23)c1 | 0.7 nM | 0.7 nM | 0.7 nM | 666 nM | 857 nM | 506 nM | 870 nM | > 40000 nM | 870 nM |  |  |  |  |  |  |  | 417 nM | 
